Source: ChEMBL document CHEMBL2176880 (J Med Chem, 2012)

Columns and labels:
[1] = Drug metabolism in mouse liver microsomes at 5 uM after 15 mins; assay type: ADME, Microsome; conditions: read-out: Drug metabolism
[2] = Drug metabolism in human liver microsomes at 5 uM after 15 mins; assay type: ADME, Microsome; conditions: read-out: Drug metabolism
Summary of the method: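 Compound at 5 μM incubated 15 min with human liver microsomes; read-out is % of compound metabolized. Values are the mean of at least two experiments.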

[3] = biological target: T1, Metabotropic glutamate receptor 2 (Homo sapiens, UniProt Q14416); test: Positive allosteric modulator activity at human mGlu2R expressed in CHO cells incubated for 30 mins by [35S]GTPgammaS binding assay relative to control; assay type: functional, cell-based
Target sequence in this assay (Q14416 19-872 limits assumed): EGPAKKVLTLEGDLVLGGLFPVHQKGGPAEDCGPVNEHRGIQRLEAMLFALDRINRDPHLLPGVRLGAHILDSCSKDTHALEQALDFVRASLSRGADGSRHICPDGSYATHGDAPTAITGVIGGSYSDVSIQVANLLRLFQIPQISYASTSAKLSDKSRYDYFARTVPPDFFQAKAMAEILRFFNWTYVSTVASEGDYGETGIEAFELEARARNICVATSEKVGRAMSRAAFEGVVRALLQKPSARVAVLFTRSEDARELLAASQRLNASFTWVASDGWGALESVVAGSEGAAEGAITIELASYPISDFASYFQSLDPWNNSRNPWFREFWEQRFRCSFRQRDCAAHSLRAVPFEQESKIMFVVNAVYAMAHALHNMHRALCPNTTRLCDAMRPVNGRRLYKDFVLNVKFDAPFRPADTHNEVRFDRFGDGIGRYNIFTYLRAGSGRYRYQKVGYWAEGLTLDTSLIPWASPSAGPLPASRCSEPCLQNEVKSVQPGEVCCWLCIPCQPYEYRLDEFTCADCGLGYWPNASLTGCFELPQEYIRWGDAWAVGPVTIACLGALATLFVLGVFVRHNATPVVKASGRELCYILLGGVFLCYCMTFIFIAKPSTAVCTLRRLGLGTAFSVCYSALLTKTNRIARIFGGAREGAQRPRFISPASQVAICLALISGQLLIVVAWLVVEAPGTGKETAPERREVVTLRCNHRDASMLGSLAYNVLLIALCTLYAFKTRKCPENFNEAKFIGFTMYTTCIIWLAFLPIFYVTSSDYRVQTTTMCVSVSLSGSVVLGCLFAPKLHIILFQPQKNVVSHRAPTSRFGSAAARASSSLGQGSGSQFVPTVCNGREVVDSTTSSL

[4] = biological target: T1, Metabotropic glutamate receptor 2; test: Positive allosteric modulator activity at human mGlu2R expressed in CHO cells incubated for 30 mins by [35S]GTPgammaS binding assay; assay type: functional, cell-based
Target sequence in this assay (Q14416 whole entry): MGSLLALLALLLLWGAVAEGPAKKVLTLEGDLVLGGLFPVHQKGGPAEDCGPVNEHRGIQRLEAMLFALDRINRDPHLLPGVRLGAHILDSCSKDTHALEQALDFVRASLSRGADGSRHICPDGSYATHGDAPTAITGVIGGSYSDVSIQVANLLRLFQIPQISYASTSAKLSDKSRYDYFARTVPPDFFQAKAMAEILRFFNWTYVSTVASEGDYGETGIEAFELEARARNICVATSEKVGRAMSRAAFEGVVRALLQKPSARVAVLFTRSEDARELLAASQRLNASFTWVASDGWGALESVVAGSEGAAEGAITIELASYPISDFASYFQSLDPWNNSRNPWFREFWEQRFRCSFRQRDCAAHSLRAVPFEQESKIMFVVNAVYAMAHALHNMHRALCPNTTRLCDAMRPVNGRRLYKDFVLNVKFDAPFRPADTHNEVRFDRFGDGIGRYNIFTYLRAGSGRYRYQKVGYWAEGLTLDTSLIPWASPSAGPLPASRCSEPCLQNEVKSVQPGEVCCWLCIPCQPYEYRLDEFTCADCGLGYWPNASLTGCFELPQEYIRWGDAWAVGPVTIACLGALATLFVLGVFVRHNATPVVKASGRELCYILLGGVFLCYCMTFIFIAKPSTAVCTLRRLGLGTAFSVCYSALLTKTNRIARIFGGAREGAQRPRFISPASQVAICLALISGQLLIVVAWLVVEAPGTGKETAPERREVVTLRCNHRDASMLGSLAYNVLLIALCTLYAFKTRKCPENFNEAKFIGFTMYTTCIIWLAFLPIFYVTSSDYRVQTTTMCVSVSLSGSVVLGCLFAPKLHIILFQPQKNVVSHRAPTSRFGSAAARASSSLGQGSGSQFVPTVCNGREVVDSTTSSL

hERG = hERG (Homo sapiens, UniProt Q12809); test: Inhibition of human ERG expressed in HEK293 cells at 3 uM by patch clamp assay; assay type: cell-based; conditions: HEK293 cells expressing hERG
Sequence of hERG (Q12809 whole entry): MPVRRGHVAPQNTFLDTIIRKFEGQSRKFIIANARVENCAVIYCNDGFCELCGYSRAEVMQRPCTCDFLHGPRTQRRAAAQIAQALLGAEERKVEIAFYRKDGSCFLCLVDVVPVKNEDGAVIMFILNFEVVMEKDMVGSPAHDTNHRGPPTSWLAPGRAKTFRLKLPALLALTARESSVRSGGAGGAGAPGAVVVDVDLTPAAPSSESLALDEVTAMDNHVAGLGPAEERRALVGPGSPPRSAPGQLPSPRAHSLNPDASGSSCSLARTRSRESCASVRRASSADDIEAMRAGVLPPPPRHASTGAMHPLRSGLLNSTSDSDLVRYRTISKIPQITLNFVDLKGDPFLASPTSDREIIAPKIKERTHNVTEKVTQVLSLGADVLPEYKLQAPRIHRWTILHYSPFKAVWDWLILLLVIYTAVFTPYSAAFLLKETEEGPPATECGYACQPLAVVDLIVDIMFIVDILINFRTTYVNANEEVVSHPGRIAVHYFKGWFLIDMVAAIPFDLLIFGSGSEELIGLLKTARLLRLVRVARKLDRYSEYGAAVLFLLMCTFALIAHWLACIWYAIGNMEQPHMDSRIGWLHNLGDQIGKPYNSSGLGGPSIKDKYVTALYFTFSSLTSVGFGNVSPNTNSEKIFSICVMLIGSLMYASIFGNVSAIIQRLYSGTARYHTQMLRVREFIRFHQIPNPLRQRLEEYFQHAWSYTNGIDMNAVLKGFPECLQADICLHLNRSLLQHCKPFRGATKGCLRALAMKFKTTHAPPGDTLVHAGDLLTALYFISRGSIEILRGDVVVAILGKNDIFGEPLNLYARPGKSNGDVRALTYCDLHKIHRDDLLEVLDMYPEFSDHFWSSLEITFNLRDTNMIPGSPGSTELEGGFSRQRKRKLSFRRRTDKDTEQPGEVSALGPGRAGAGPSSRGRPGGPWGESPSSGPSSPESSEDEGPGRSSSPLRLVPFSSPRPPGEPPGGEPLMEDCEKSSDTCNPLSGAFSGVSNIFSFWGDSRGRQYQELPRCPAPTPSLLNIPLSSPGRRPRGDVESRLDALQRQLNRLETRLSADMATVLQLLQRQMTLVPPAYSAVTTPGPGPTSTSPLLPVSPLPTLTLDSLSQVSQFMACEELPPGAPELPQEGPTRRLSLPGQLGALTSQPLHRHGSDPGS
Summary of the method: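 HEK293 cells stably expressing hERG, whole-cell currents recorded by automated patch clamp in extracellular solution (mM: 150 NaCl, 4 KCl, 1 MgCl2, 1.8 CaCl2, 10 HEPES, 5 glucose, pH 7.4). Vehicle (0.1% DMSO) applied for 5 min, then compound at 0.1, 0.3 and 3 μM, each applied twice (n = 3). Effect taken after 5 min as the mean current of three pulses; residual current compared with vehicle.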

[5] = Oral bioavailability in Sprague-Dawley rat at 10 mg/kg; assay type: ADME, organism-based; conditions: in vivo
[6] = Cmax in Sprague-Dawley rat at […], iv or 10 mg/kg, po; assay type: ADME, organism-based; conditions: in vivo
[7] = AUC (0 to infinity) in Sprague-Dawley rat at 10 mg/kg, po; assay type: ADME, organism-based; set-up: time infinity, dose 10 mg/kg, route oral; conditions: plasma
[8] = Tmax in Sprague-Dawley rat at […], iv or 10 mg/kg, po; assay type: ADME, organism-based; conditions: in vivo
[9] = Volume of distribution at steady state in Sprague-Dawley rat at […], iv or 10 mg/kg, po; assay type: ADME, organism-based; conditions: in vivo, read-out: Vdss
[10] = Half life in Sprague-Dawley rat at […], iv; assay type: ADME, organism-based; set-up: dose 2.5 mg/kg, route intravenous; conditions: in vivo
[11] = Clearance in Sprague-Dawley rat at […], iv; assay type: ADME, organism-based; set-up: dose 2.5 mg/kg, route intravenous; conditions: in vivo
[12] = Ratio of drug level in brain to plasma in Swiss mouse at 10 mg/kg, sc administered as single dose measured 1 hr post dose; assay type: ADME, organism-based; set-up: dose 10 mg/kg, route subcutaneous; conditions: read-out: BPR
Summary of the method: (§1)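 Swiss mice given a single 10 mg/kg sc dose at 1 mg/mL in 20% HP-β-CD + HCl solution, pH 4. Brain and plasma levels taken 1 h post dose. Values are geometric means of at least two runs.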

[13] = Drug level in Swiss mouse brain at 10 mg/kg, sc administered as single dose measured 1 hr post dose; assay type: ADME, organism-based; set-up: dose 10 mg/kg, route subcutaneous; conditions: read-out: Drug uptake; summary of the method: as §1
[14] = Plasma concentration in Swiss mouse at 10 mg/kg, sc administered as single dose measured 1 hr post dose; assay type: ADME, organism-based; set-up: dose 10 mg/kg, route subcutaneous; summary of the method: as §1

Row | SMILES | metabolised at […], 5 µM [1] [%] | metabolised at […], 5 µM [2] [%] | Emax [3] [%] | EC50 [4] [nM] | bioavailability [5] [%] | Cmax [6] [ng/mL] | AUC(0-inf) [7] [ng·h/mL] | Tmax [8] [h] | Vd [9] [L/kg] | half-life [10] [h] | clearance [11] [mL/min/kg] | Kp at 1 h [12] | concentration at 1 h [13] [ng/mL] | concentration at 1 h [14] [ng/mL] | inhibition at 3 µM (hERG) [%]
1 | CCc1cnc2c(C#N)c(N3CCC(c4ccccc4)CC3)ccn12 | 82 | 74 | 225 | – | – | – | – | – | – | – | – | – | – | – | –
2 | CCCc1cnc2c(C#N)c(N3CCC(c4ccccc4)CC3)ccn12 | 81 | 74 | 254 | – | – | – | – | – | – | – | – | – | – | – | –
3 | FC(F)(F)c1c(N2CCC(F)(c3ccccc3)CC2)ccn2c(CC3CC3)nnc12 | 13 | 18 | 292 | – | – | – | – | – | – | – | – | – | – | – | 84
4 | FC(F)(F)c1c(N2Cc3ccccc3C2)ccn2c(CC3CC3)nnc12 | 89 | 50 | 330 | 400 | – | – | – | – | – | – | – | – | – | – | –
5 | FC(F)(F)Cc1nnc2c(Cl)c(N3CCC(F)(c4ccccc4)CC3)ccn12 | 25 | 39 | 310 | – | 63 | 807 | 5990 | 1.7 | 1.9 | 2.6 | 18 | 1.4 | – | – | 42
6 | Fc1ccc(C2CCN(c3ccn4c(CC5CC5)nnc4c3C(F)(F)F)CC2)c(F)c1 | 16 | 2 | 306 | 10 | – | – | – | – | – | – | – | – | – | – | 91
7 | CCCCc1nnc2c(C(F)(F)F)c(N3CCC(c4ccccc4)CC3)ccn12 | 54 | 33 | 364 | – | – | – | – | – | – | – | – | – | – | – | 91
8 | N#Cc1c(N2CCC(c3ccccc3)CC2)ccn2c(CC(F)(F)F)cnc12 | 41 | 24 | 259 | 125 | – | – | – | – | – | – | – | – | – | – | –
9 | FC(F)(F)c1c(N2CCc3ccccc3C2)ccn2c(CC3CC3)nnc12 | 86 | 52 | 278 | 149 | – | – | – | – | – | – | – | – | – | – | –
10 | CC(C)(C)c1nnc2c(C#N)c(N3CCC(c4ccccc4)CC3)ccn12 | – | – | 207 | 1230 | – | – | – | – | – | – | – | – | – | – | –

Now from value to compound, other results behind:

Row | metabolised at […], 5 µM [1] [%] | metabolised at […], 5 µM [2] [%] | Emax [3] [%] | EC50 [4] [nM] | bioavailability [5] [%] | Cmax [6] [ng/mL] | AUC(0-inf) [7] [ng·h/mL] | Tmax [8] [h] | Vd [9] [L/kg] | half-life [10] [h] | clearance [11] [mL/min/kg] | Kp at 1 h [12] | concentration at 1 h [13] [ng/mL] | concentration at 1 h [14] [ng/mL] | SMILES | inhibition at 3 µM (hERG) [%]
11 | 25 | 6 | 278 | – | – | – | – | – | – | – | – | – | – | – | N#Cc1c(N2CCC(c3ccccc3)CC2)ccn2c(CC3CC3)nnc12 | –
12 | 53 | 62 | 308 | 944 | – | – | – | – | – | – | – | – | – | – | Clc1c(N2CCN(c3ccccc3)CC2)ccn2c(CC3CC3)nnc12 | –
13 | 88 | 38 | 240 | 1120 | – | – | – | – | – | – | – | – | – | – | N#Cc1c(N2CCC(c3ccccc3)CC2)ccn2c(CN3CCCC3)nnc12 | –
14 | 40 | 25 | 272 | 299 | – | – | – | – | – | – | – | – | – | – | CCCc1nnc2c(C#N)c(N3CCC(c4ccccc4)CC3)ccn12 | –
15 | 72 | 38 | 175 | 1230 | – | – | – | – | – | – | – | – | – | – | FC(F)(F)c1c(N2CCC(c3ccccc3)C2)ccn2c(CC3CC3)nnc12 (racemic) | –
16 | – | 56 | 343 | – | – | – | – | – | – | – | – | 1.4 | 3830 | 2660 | Clc1c(N2CCC(c3ccccc3)CC2)ccn2c(CC3CC3)nnc12 | 99
17 | 8 | 13 | 300 | 55 | – | – | – | – | – | – | – | 1.8 | 2090 | 1160 | FC(F)(F)Cc1nnc2c(Cl)c(N3CCC(c4ccccc4)CC3)ccn12 | 71
18 | 42 | 29 | 334 | 116 | 35 | 359 | 1010 | 0.7 | 1.4 | 1.9 | 53 | 1.3 | – | – | CCc1nnc2c(C(F)(F)F)c(N3CCC(c4ccccc4)CC3)ccn12 | 36
19 | 78 | 31 | 268 | 519 | – | – | – | – | – | – | – | – | – | – | FC(F)(F)c1c(N2CCC(c3cccnc3)CC2)ccn2c(CC3CC3)nnc12 | –
20 | 10 | 9 | 277 | – | – | – | – | – | – | – | – | – | – | – | N#Cc1c(N2CCC(c3ccccc3)CC2)ccn2c(CC(F)(F)F)nnc12 | 33
21 | 7 | 11 | 247 | – | – | – | – | – | – | – | – | 0.2 | 135 | 672 | CCc1nnc2c(C#N)c(N3CCC(c4ccccc4)CC3)ccn12 | 20
22 | 41 | 56 | 243 | – | 53 | 289 | 1160 | 1.3 | 5.1 | 2.1 | 77 | 1.6 | – | – | FC(F)(F)C1(c2ccccc2)CCN(c2ccn3c(CC4CC4)nnc3c2Cl)CC1 | 42
23 | 31 | 12 | 196 | 468 | – | – | – | – | – | – | – | – | – | – | COCc1nnc2c(C#N)c(N3CCC(c4ccccc4)CC3)ccn12 | –
24 | 39 | 57 | 262 | 386 | – | – | – | – | – | – | – | – | – | – | CCc1nnc2c(Cl)c(N3CCC(c4ccccc4)CC3)ccn12 | 43
